As usually defined, the inhibition is the relative decrease from the control value, in per cent.

SMILES strings stand for the structures. Calls of active or inactive are those of the source.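 The calls were made as follows, unless noted: active = compounds giving at least 50% inhibition in the cell-based MKP-3 phosphatase rescue imaging test; inactive = the rest.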

Test [1] is described as follows: inhibitors of TNFa-induced NFkB p65 translocation, primary screen, imaging, HUVEC, MLSMR starter and 10KST1 sets (AID 438;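 active = inhibition above 20% together with a positive visual image hit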;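 also: compound added about 3h40 before a 20 min TNFalpha stimulation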;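 as to inhibition: signal is the nuclear over cytoplasmic p65 intensity ratio per well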). To be noted: HUVEC TNFa-induced p65 nuclear translocation; cell count: measured here: nuclei count (cytotoxicity indicator), at 2.08 µM; inhibition: at 2 µM, stronger effect = higher value, 0% TNFa-plus-vehicle, 100% no-TNFa wells.
A short description of test [2]: endothelial E-selectin expression blockers – imaging, HUVEC, immunofluorescence, MLSMR starter and 10KST1 sets, primary screen (AID 487;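 active = visually confirmed hit in the image check and inhibition above 20%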;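 as to inhibition: signal is fraction of cell area covered by stained E-selectin grains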;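 as to nuclei count: 100% = median nuclei count of all wells on the same plate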). To be noted: HUVEC TNFalpha-induced E-selectin immunofluorescence imaging, at 2 µM; inhibition: stronger effect = higher value; nuclei count: measured here: cell number, toxicity.
Test [3] is described as follows: Primary imaging screen for DUSP6 inhibitors that restore phospho-Erk in transfected HeLa cells, chemical complementation (AID 609).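 As to inhibition: phospho-Erk level distribution per well compared with pooled transfected vehicle control wells.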 To be noted: HeLa MKP-3 transfected, phospho-Erk imaging KS statistic, at 10 µM, cells stimulated with TPA for 15 min.
Test [4] has as its target Dual specificity protein phosphatase 6 (Homo sapiens) (UniProt Q16828). Described as above. The settings on record: HeLa MKP-3 transfected, phospho-Erk imaging KS statistic; at 10 µM; stronger effect = higher value; cells stimulated with TPA for 15 min.
Test [5] deals with Voltage-gated potassium channel subunit beta-2 (Rattus norvegicus) (UniProt P62483). The test is described as follows: inhibitors of rat Kvbeta2 reductase activity – biochemical, NADPH fluorescence, primary screen (AID 622;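 active = fluorescence slope higher than the sample average by over 3 SD, cut at about -0.22 in these data, passing the limit was not always enough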;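 also: slope of raw intensity against log time taken from 70 to 1610 s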). To be noted: recombinant KvBeta, 4-cyanobenzaldehyde reduction, at 10 µM, stronger effect = higher value.
Voltage-gated potassium channel subunit beta-2 (Rattus norvegicus), sequence (P62483 whole entry, looked up): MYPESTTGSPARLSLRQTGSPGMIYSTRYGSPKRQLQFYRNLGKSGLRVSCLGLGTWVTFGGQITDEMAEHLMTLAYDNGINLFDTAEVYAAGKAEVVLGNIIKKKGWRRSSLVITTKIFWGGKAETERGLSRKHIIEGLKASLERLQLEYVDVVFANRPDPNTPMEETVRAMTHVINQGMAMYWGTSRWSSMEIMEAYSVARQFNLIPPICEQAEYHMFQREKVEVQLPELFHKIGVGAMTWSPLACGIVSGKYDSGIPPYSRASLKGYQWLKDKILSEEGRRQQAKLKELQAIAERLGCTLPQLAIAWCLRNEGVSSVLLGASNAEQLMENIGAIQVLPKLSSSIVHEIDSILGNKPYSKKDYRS
Test [6] shares this target. As to the kind of experiment: enhancers of rat Kvbeta2 NADPH turnover – biochemical, NADPH fluorescence, primary screen (AID 623;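 active = NADPH fluorescence slope more negative than the mean of all samples by about 3 SD, 99.7% confidence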;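 also: fluorescence intensity change per second fitted from 20 to 320 s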). To be noted: Recombinant KvBeta, NADPH fluorescence decrease slope, 10 min; at 10 µM; stronger effect = lower value.
In test [7] the target is Muscarinic acetylcholine receptor M4 (Homo sapiens) (UniProt P08173). As to the kind of experiment: M4-linked GIRK flux change, two-sided – cell-based, HEK293 M4/GIRK, thallium flux, BTC-AM, M4 allosteric agonist project, primary screen (AID 625;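 active = fluorescence slope after compound addition differing from the mean of all tested samples at 99.7% confidence, mostly higher but some lower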;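 also: thallium influx through GIRK channels coupled to M4 in HEK293 cells with BTC-AM dye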). To be noted: at 10 µM, actives lie on both sides. The method in brief:
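assay system = HEK293 cells with M4 receptor and GIRK channels | medium = pH 7.3 thallium assay buffer | doses = 10 µM final, single point | timing = cells overnight at 37 °C, BTC-AM loading 1 h, reads 2 min total | signal = BTC-AM fluorescence, 1 Hz kinetic reads | read-out = post-addition slope, 15–24 s, of baseline-normalized fluorescence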

A short description of test [8]: inhibitors of larval lipid processing in zebrafish, primary screen, whole organism, PED6 fluorescence, gall bladder and intestine (AID 686;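 active = a full or partial loss of lipid-probe fluorescence in the fish gall bladder, intestine or both, judged by eye; inactive = no fluorescence loss, or compound toxic to the fish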;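 also: larvae 5 to 7 days old with five fish per well; signal comes from phospholipase A2 cleavage of quenched PED6 carried via bile; overnight exposure to compound and PED6 before scoring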). To be noted: Zebrafish larvae PED6 lipid processing, fluorescence scoring; screened at 20 µM (by protocol). The gist of the method: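 Also added: quenched phospholipase substrate PED6, 100 nM final, ingested by larvae; System: zebrafish larvae, 5-7 d; Quantity: 5 larvae per well; Compound: 20 µM single dose; Schedule: overnight compound and PED6 incubation; Read-out: visual per-well fluorescence inhibition score; Measured by: By-eye fluorescence microscopy; Medium: E3.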

Test [9] can be described thus: loss of swimming-algae plug formation – whole organism, Chlamydomonas reinhardtii, WT vs cilia-less mutant, absorbance, 96-well, primary screen (AID 463189;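 active = inhibition at or above 50% relative to wild type and mutant plate controls; inactive = inhibition below 50%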;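 also: 0% = wild type cc124 cells in DMSO and 100% = ciliumless bld1 mutant cells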). To be noted: Chlamydomonas reinhardtii gravitaxis, OD600 absorbance, 2 days; at 10 µM; stronger effect = higher value.
[10] abbreviates: measured here: cell density z-score.
[11] abbreviates: measured here: nuclear c-Myc green intensity z-score.
The mark [12] stands for this setting: measured here: nuclear pErk red intensity z-score, stronger effect = higher value.

Dual specificity protein phosphatase 6 (Homo sapiens), sequence (Q16828 whole entry, looked up): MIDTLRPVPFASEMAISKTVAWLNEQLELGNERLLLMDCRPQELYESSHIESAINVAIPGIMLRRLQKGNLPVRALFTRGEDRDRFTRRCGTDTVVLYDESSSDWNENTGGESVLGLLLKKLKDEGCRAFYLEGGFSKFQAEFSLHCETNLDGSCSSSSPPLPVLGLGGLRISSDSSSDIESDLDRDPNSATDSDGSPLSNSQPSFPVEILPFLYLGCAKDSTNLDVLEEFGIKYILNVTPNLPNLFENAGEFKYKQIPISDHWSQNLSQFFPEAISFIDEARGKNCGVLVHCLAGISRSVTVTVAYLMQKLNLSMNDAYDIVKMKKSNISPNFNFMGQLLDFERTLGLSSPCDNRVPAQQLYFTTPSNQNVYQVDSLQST
Muscarinic acetylcholine receptor M4 (Homo sapiens), sequence (P08173 whole entry, looked up): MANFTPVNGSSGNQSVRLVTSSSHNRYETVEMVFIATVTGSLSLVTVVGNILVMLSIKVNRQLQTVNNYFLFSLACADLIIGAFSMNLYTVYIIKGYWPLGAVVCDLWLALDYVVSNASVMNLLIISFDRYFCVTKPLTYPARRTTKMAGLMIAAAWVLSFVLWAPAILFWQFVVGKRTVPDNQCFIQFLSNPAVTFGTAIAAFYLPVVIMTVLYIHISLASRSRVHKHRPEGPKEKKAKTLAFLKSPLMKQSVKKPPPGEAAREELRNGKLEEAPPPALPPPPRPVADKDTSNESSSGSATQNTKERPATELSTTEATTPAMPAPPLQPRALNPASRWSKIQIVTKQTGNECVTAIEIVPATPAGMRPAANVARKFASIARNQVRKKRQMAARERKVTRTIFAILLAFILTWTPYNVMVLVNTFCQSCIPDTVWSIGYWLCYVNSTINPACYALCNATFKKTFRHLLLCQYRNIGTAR

Turning to `Cc1ccc(CNC(=O)c2cc3c(=O)n4ccccc4nc3n(Cc3ccco3)c2=N)cc1`, in test [1], the cell count came to 620. Moreover, the inhibition in [1] was 2.6% (inactive); in test [2] it was 18.3% (inactive); in test [4] it was -2.29% (inactive); in test [9], 32.6% (inactive). Moreover, the nuclei count in [2] worked out at 134%. The z-score in test [3] (setting [10]) was -0.0379; in [3] (setting [11]) it was 0.826; in test [3] (setting [12]), -0.239. Further, the values for the fluorescence slope in test [5] and in [7] were -0.456 (inactive) and 0.00363 (inactive), respectively. Further, the NADPH fluorescence slope in test [6] is -4.8e-05 (inactive). In test [8], the outcome is “active; weak signal in gallbladder and intestine”.
With `COc1cccc(C(=O)Nc2ccc(-c3nnc(-c4ccco4)o3)cc2)c1`, the cell count in [1] worked out at 684. Also, the inhibition in [1] was 6.3% (inactive); in test [2], 25.7% (inactive); in test [4], 1.63% (inactive); in test [9] it was -6.98% (inactive). In test [2], this compound had a nuclei count of 158%. Also, the z-score in test [3] (setting [10]) was -0.186; in test [3] (setting [11]) it was 0.958; in test [3] (setting [12]) it was -0.649. The fluorescence slope in test [5] was -0.476 (inactive); in test [7], 0.00624 (inactive). Further, in test [6], the NADPH fluorescence slope is -4.6e-05 (inactive). Also, the compound was classed as inactive in [8].
In the case of `COC(=O)c1ccc(C2/C(=C(/O)c3ccc(OC)cc3)C(=O)C(=O)N2Cc2ccco2)cc1` (stereo unspecified), the cell count in [1] came to 603. Moreover, the inhibition in test [1] was -5.8% (inactive); in test [2], -47.8% (inactive); in [4], -4.59% (inactive); in [9], -8.72% (inactive). The nuclei count in [2] is 96.4%. For the same compound, the z-score in test [3] (setting [10]) is -1.62; in test [3] (setting [11]), 0.429; in test [3] (setting [12]), -2.41. For the same compound, the fluorescence slope in [5] is -0.4 (inactive); in test [7] it was 0.0058 (inactive). For the same compound, the NADPH fluorescence slope in [6] was 4.5e-06 (inactive). Moreover, in test [8], the compound was classed as inactive.
As to `Cc1ccc(C2CC(c3cccs3)n3nc(N)nc3N2)cc1` (stereo unspecified), the cell count in [1] was determined as 390. In addition, the inhibition was -2% (inactive) in [1], -110% (inactive) in test [2], 3.56% (inactive) in test [4] and 31.5% (inactive) in [9]. This compound also gave a nuclei count in [2] of 149%. Moreover, the z-score in test [3] (setting [10]) was -0.677; in [3] (setting [11]), 0.494; in [3] (setting [12]), -0.466. The fluorescence slope in test [5] was -0.429 (inactive); in test [7], 0.00581 (inactive). For the same compound, the NADPH fluorescence slope in test [6] was -0.000111 (inactive). The result in test [8] was inactive.
For the compound `CCC1CC2(C)NC(=O)c3c(sc4c3CC(C)(C)OC4)N2C1=O` (stereo unspecified), the cell count in test [1] worked out at 497. Besides, the inhibition was -0.8% (inactive) in [1], -48.8% (inactive) in test [2], 1.98% (inactive) in test [4] and 31.2% (inactive) in test [9]. The nuclei count in test [2] came to 175%. In addition, the z-score in test [3] (setting [10]) was 0.444; in test [3] (setting [11]), 0.00352; in test [3] (setting [12]), -0.401. Further, the fluorescence slope in [5] was -0.397 (inactive); in [7], 0.00496 (inactive). Besides, the NADPH fluorescence slope in test [6] is 3.9e-06 (inactive). For the same compound, in test [8], the call was inactive.
Take `Cc1cc(=O)oc2cc(OCC(=O)NCc3cccnc3)ccc12`: in [1], the cell count is 618. The inhibition is 9% (inactive) in test [1], -1.6% (inactive) in [2], -3.95% (inactive) in test [4] and -0.087% (inactive) in [9]. This compound displayed a nuclei count in test [2] of 105%. For the same compound, the values for the z-score in test [3] (setting [10]), in [3] (setting [11]) and in [3] (setting [12]) were -0.419, -0.48 and 0.0246, respectively. Besides, the fluorescence slope in [5] is -0.428 (inactive); in test [7], 0.00447 (inactive). Besides, in test [6], the NADPH fluorescence slope is -5e-05 (inactive). In test [8], the outcome was inactive.
`CN(C)CCCN1C(=O)C(=O)/C(=C(/O)c2ccccc2)C1c1ccccn1` (stereo unspecified): in test [1], the cell count stood at 473. The inhibition in test [1] is -8.2% (inactive); in test [2], -97.3% (inactive); in test [4] it was 1.04% (inactive); in test [9], 10.1% (inactive). Also, in test [2], the nuclei count is 158%. For the same compound, the figures for the z-score in test [3] (setting [10]), in test [3] (setting [11]) and in test [3] (setting [12]) were 1.03, -1.2 and 0.352, respectively. Besides, the fluorescence slope in [5] was -0.486 (inactive); in test [7], 0.00459 (inactive). In [6], the NADPH fluorescence slope was -6.1e-05 (inactive). In addition, the compound was classed as inactive in [8].

Source of the values: PubChem BioAssay.
